# Assays:
# Cynomolgus monkey [1] = test: Tmax as total radioactivity in female cynomolgus monkey plasma at 6 mg/kg, po administered as single dose by LC/MS/MS analysis; type: ADME, organism-based, Macaca fascicularis; design: dose 6 mg/kg, dosed compound name [14C]Sunitinib, route oral; details: in vivo
# Cynomolgus monkey [2] = test: Terminal half life as total radioactivity in female cynomolgus monkey plasma at 6 mg/kg, po administered as single dose by LC/MS/MS analysis; type: ADME, organism-based, Macaca fascicularis; design: dose 6 mg/kg, dosed compound name [14C]Sunitinib, route oral; details: in vivo
# [3] = Drug recovery in urine of male Sprague-Dawley rat at 15 mg/kg, po administered as single dose during 0 to 72 hrs by liquid scintillation counting; type: ADME, organism-based; design: dose 15 mg/kg, dosed compound name [14C]Sunitinib, route oral; details: in vivo
# Brain [4] = test: Drug concentration in male Lister Hooded pigmented rat brain assessed as radioactivity per gram of tissue at 20 mg/kg administered as single dose via gastric gavage measured after 24 hrs by autoradiographic analysis; type: ADME, organism-based; design: dose 20 mg/kg, dosed compound name [14C]Sunitinib; details: in vivo, po
# Pancreas = test: Drug concentration in female albino rat pancreas assessed as radioactivity per gram of tissue at 20 mg/kg administered as single dose via gastric gavage measured after 3 hrs by autoradiographic analysis; type: ADME, organism-based; design: dose 20 mg/kg, dosed compound name [14C]Sunitinib; details: in vivo, po
# How it was run: (§1)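 Sprague Dawley albino rats, ca 7-8 weeks old, dosed once by gastric gavage with [14C]sunitinib L-malate (15 mg freebase/kg, 100 µCi/kg). One male and one female killed by CO2 at 3, 6, 24, 72 and 168 h. Carcasses frozen in solid CO2/hexane, embedded and cut into 30 µm sagittal sections, then freeze-dried. Radioactivity quantified by whole-body autoradiography against standards by regression, background subtracted.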
# Blood [5] = test: Drug concentration in male albino rat blood assessed as radioactivity per gram of tissue at 20 mg/kg administered as single dose via gastric gavage measured after 6 hrs by autoradiographic analysis; type: ADME, organism-based; design: dose 20 mg/kg, dosed compound name [14C]Sunitinib; details: in vivo, po
# Brain [6] = test: Drug concentration in male albino rat brain assessed as radioactivity per gram of tissue at 20 mg/kg administered as single dose via gastric gavage measured after 6 hrs by autoradiographic analysis; type: ADME, organism-based; design: dose 20 mg/kg, dosed compound name [14C]Sunitinib; details: in vivo, po
# [7] = Drug concentration in male albino rat lymph node assessed as radioactivity per gram of tissue at 20 mg/kg administered as single dose via gastric gavage measured after 6 hrs by autoradiographic analysis; type: ADME, organism-based; design: dose 20 mg/kg, dosed compound name [14C]Sunitinib; details: in vivo, po
# [8] = Drug concentration in male albino rat pituitary gland assessed as radioactivity per gram of tissue at 20 mg/kg administered as single dose via gastric gavage measured after 6 hrs by autoradiographic analysis; type: ADME, organism-based; design: dose 20 mg/kg, dosed compound name [14C]Sunitinib; details: in vivo, po
# Zone of skin [9] = test: Drug concentration in male albino rat abdomen skin assessed as radioactivity per gram of tissue at 20 mg/kg administered as single dose via gastric gavage measured after 3 hrs by autoradiographic analysis; type: ADME, organism-based; design: dose 20 mg/kg, dosed compound name [14C]Sunitinib; details: in vivo, po
# Zone of skin [10] = test: Drug concentration in female albino rat abdomen skin assessed as radioactivity per gram of tissue at 20 mg/kg administered as single dose via gastric gavage measured after 6 hrs by autoradiographic analysis; type: ADME, organism-based; design: dose 20 mg/kg, dosed compound name [14C]Sunitinib; details: in vivo, po
# How it was run: (§2)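 Sprague Dawley (albino) rats, ca 7-8 weeks old, received a single gastric-gavage dose of [14C]sunitinib L-malate at 20 mg/kg (15 mg freebase/kg, 100 µCi/kg). One animal per sex killed by CO2 at 3, 6, 24, 72 and 168 h, then frozen in CO2/hexane. 30 µm sagittal sections were cut and freeze-dried. Radioactivity per gram quantified by whole-body autoradiography using regression against standards. LOQ 0.04–0.06 µg freebase equiv/g.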
# [11] = Drug concentration in female albino rat uterus assessed as radioactivity per gram of tissue at 20 mg/kg administered as single dose via gastric gavage measured after 6 hrs by autoradiographic analysis; type: ADME, organism-based; design: dose 20 mg/kg, dosed compound name [14C]Sunitinib; details: in vivo, po
# Spinal cord = test: Drug concentration in female albino rat spinal cord assessed as radioactivity per gram of tissue at 20 mg/kg administered as single dose via gastric gavage measured after 3 hrs by autoradiographic analysis; type: ADME, organism-based; design: dose 20 mg/kg, dosed compound name [14C]Sunitinib; details: in vivo, po
# Spleen [12] = test: Drug concentration in female albino rat spleen assessed as radioactivity per gram of tissue at 20 mg/kg administered as single dose via gastric gavage measured after 3 hrs by autoradiographic analysis; type: ADME, organism-based; design: dose 20 mg/kg, dosed compound name [14C]Sunitinib; details: in vivo, po
# [13] = Drug concentration in female albino rat thyroid gland assessed as radioactivity per gram of tissue at 20 mg/kg administered as single dose via gastric gavage measured after 3 hrs by autoradiographic analysis; type: ADME, organism-based; design: dose 20 mg/kg, dosed compound name [14C]Sunitinib; details: in vivo, po
# [14] = Drug concentration in male Lister Hooded pigmented rat eye assessed as radioactivity per gram of tissue at 20 mg/kg administered as single dose via gastric gavage measured after 336 hrs by autoradiographic analysis; type: ADME, organism-based; design: dose 20 mg/kg, dosed compound name [14C]Sunitinib; details: in vivo, po
# Blood [15] = test: Drug concentration in female albino rat blood assessed as radioactivity per gram of tissue at 20 mg/kg administered as single dose via gastric gavage measured after 3 hrs by autoradiographic analysis; type: ADME, organism-based; design: dose 20 mg/kg, dosed compound name [14C]Sunitinib; details: in vivo, po; how it was run: as §2
# Spleen [16] = test: Drug concentration in male Lister Hooded pigmented rat spleen assessed as radioactivity per gram of tissue at 20 mg/kg administered as single dose via gastric gavage measured after 72 hrs by autoradiographic analysis; type: ADME, organism-based; design: dose 20 mg/kg, dosed compound name [14C]Sunitinib; details: in vivo, po
# [17] = Drug concentration in female Lister Hooded pigmented rat bone marrow assessed as radioactivity per gram of tissue at 20 mg/kg administered as single dose via gastric gavage measured after 24 hrs by autoradiographic analysis; type: ADME, organism-based; design: dose 20 mg/kg, dosed compound name [14C]Sunitinib; details: in vivo, po
# How it was run: (§3)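 Lister Hooded (pigmented) rats, ca 7-8 weeks old, acclimated 7 days, given [14C]sunitinib L-malate by gastric gavage at 20 mg/kg (15 mg freebase/kg, 100 µCi/kg). One male and one female killed by CO2 at 24, 72, 168 and 336 h. Carcasses frozen in solid CO2/hexane and embedded in frozen cellulose. 30 µm sagittal cryosections were freeze-dried. Tissue radioactivity measured by quantitative whole-body autoradiography against calibration standards, with background subtracted.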
# [18] = Drug concentration in male albino rat preputial gland assessed as radioactivity per gram of tissue at 20 mg/kg administered as single dose via gastric gavage measured after 24 hrs by autoradiographic analysis; type: ADME, organism-based; design: dose 20 mg/kg, dosed compound name [14C]Sunitinib; details: in vivo, po
# Kidney = test: Drug concentration in male albino rat kidney assessed as radioactivity per gram of tissue at 20 mg/kg administered as single dose via gastric gavage measured after 72 hrs by autoradiographic analysis; type: ADME, organism-based; design: dose 20 mg/kg, dosed compound name [14C]Sunitinib; details: in vivo, po
# Small intestine [19] = test: Drug concentration in male albino rat small intestine assessed as radioactivity per gram of tissue at 20 mg/kg administered as single dose via gastric gavage measured after 72 hrs by autoradiographic analysis; type: ADME, organism-based; design: dose 20 mg/kg, dosed compound name [14C]Sunitinib; details: in vivo, po
# [20] = Drug concentration in female albino rat lachrymal gland assessed as radioactivity per gram of tissue at 20 mg/kg administered as single dose via gastric gavage measured after 72 hrs by autoradiographic analysis; type: ADME, organism-based; design: dose 20 mg/kg, dosed compound name [14C]Sunitinib; details: in vivo, po; how it was run: as §1
# Blood [21] = test: Drug concentration in male albino rat blood assessed as radioactivity per gram of tissue at 20 mg/kg administered as single dose via gastric gavage measured after 24 hrs by autoradiographic analysis; type: ADME, organism-based; design: dose 20 mg/kg, dosed compound name [14C]Sunitinib; details: in vivo, po
# Adrenal [22] = test: Drug concentration in female albino rat adrenal assessed as radioactivity per gram of tissue at 20 mg/kg administered as single dose via gastric gavage measured after 24 hrs by autoradiographic analysis; type: ADME, organism-based; design: dose 20 mg/kg, dosed compound name [14C]Sunitinib; details: in vivo, po; how it was run: as §2
# Small intestine [23] = test: Drug concentration in female Lister Hooded pigmented rat small intestine assessed as radioactivity per gram of tissue at 20 mg/kg administered as single dose via gastric gavage measured after 24 hrs by autoradiographic analysis; type: ADME, organism-based; design: dose 20 mg/kg, dosed compound name [14C]Sunitinib; details: in vivo, po; how it was run: as §3
# Adrenal [24] = test: Drug concentration in female Lister Hooded pigmented rat adrenal assessed as radioactivity per gram of tissue at 20 mg/kg administered as single dose via gastric gavage measured after 168 hrs by autoradiographic analysis; type: ADME, organism-based; design: dose 20 mg/kg, dosed compound name [14C]Sunitinib; details: in vivo, po
# How it was run: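 Pigmented Lister Hooded rats, 7-8 weeks old, received [14C]sunitinib L-malate by gavage at 20 mg/kg (15 mg freebase/kg, 100 µCi/kg). One rat per sex was killed by CO2 at each of 24, 72, 168 and 336 h. Carcasses were frozen in solid CO2/hexane and cut into 30 µm sagittal sections, then freeze-dried. Tissue radioactivity was quantified by whole-body autoradiography calibrated against standards by regression (LOQ 0.04–0.06 µg eq/g).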
# [25] = Drug concentration in female Lister Hooded pigmented rat uveal tract assessed as radioactivity per gram of tissue at 20 mg/kg administered as single dose via gastric gavage measured after 336 hrs by autoradiographic analysis; type: ADME, organism-based; design: dose 20 mg/kg, dosed compound name [14C]Sunitinib; details: in vivo, po; how it was run: as §3
structure (smiles),measurement,setting,value
CCN(CC)CCNC(=O)c1c(C)[nH]c(/[14CH]=C2\C(=O)Nc3ccc(F)cc32)c1C.O=C(O)C[C@H](O)C(=O)O,Tmax,Cynomolgus monkey [1],4 h
same,beta t1/2,Cynomolgus monkey [2],121 h
same,Radiolabel recovery,[3],8.5%
same,Radiolabel recovery,Brain [4],0.06 ugequiv
same,Radiolabel recovery,Pancreas,13.45 ugequiv
same,Radiolabel recovery,Blood [5],0.84 ugequiv
same,Radiolabel recovery,Brain [6],0.34 ugequiv
same,Radiolabel recovery,[7],11.26 ugequiv
same,Radiolabel recovery,[8],22.94 ugequiv
same,Radiolabel recovery,Zone of skin [9],2.81 ugequiv
same,Radiolabel recovery,Zone of skin [10],4.73 ugequiv
same,Radiolabel recovery,[11],6.63 ugequiv
same,Radiolabel recovery,Spinal cord,0.28 ugequiv
same,Radiolabel recovery,Spleen [12],30.72 ugequiv
same,Radiolabel recovery,[13],18.64 ugequiv
same,Radiolabel recovery,[14],39.4 ugequiv
same,Radiolabel recovery,Blood [15],1.66 ugequiv
same,Radiolabel recovery,Spleen [16],0.13 ugequiv
same,Radiolabel recovery,[17],0.74 ugequiv
same,Radiolabel recovery,[18],13.66 ugequiv
same,Radiolabel recovery,Kidney,0.16 ugequiv
same,Radiolabel recovery,Small intestine [19],0.15 ugequiv
same,Radiolabel recovery,[20],0.25 ugequiv
same,Radiolabel recovery,Blood [21],0.07 ugequiv
same,Radiolabel recovery,Adrenal [22],7.65 ugequiv
same,Radiolabel recovery,Small intestine [23],1.16 ugequiv
same,Radiolabel recovery,Adrenal [24],0.35 ugequiv
same,Radiolabel recovery,[25],323.3 ugequiv
